Data taken from ChEMBL document CHEMBL1137298, “2-triazole-substituted adenosines: a new class of selective A3 adenosine receptor agonists, partial agonists, and antagonists” (J Med Chem, 2006).
Calls of active or inactive are those of the source. The calls are words filed in the database; no cut-off is given here.

Legend:
Adenosine receptor A1 = molecular target: T1, Adenosine receptor A1 (Homo sapiens, UniProt P30542); test: Displacement of [3H]CCPA from human Adenosine A1 receptor expressed in CHO cells; format: cell-based
T1 sequence (P30542 whole entry): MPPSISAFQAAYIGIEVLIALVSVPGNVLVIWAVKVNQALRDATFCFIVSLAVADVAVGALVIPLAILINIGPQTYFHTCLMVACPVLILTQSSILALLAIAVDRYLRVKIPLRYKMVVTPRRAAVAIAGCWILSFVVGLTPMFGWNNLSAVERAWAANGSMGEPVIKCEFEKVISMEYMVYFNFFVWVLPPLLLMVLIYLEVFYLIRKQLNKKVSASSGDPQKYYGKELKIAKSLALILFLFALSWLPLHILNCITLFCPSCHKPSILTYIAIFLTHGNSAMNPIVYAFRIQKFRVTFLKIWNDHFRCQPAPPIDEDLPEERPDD

Adenosine receptor A3 [1] = molecular target: T2, Adenosine receptor A3 (Homo sapiens, UniProt P0DMS8); test: Displacement of [125I]AB-MECA from human Adenosine A3 receptor expressed in CHO cells; format: cell-based
T2 sequence (P0DMS8 whole entry): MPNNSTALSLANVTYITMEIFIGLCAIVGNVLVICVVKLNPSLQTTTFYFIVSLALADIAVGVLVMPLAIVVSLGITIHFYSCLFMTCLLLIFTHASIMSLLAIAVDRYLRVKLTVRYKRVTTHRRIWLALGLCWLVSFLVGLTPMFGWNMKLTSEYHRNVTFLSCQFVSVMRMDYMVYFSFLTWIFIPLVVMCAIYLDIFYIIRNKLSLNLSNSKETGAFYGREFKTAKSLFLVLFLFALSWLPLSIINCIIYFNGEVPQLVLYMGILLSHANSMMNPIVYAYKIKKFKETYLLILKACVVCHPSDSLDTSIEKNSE

Adenosine receptor A2a [2] = molecular target: T3, Adenosine receptor A2a (Homo sapiens, UniProt P29274); test: Inhibition of [3H]CGS21680 binding to human Adenosine A2A receptor expressed in CHO cells at 10 uM; format: cell-based
Outline: (§1)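 Membranes from CHO cells stably transfected with human A1AR (radioligand [3H]CCPA) or human A2AAR (radioligand [3H]CGS21680), in Tris-HCl pH 7.4/MgCl2/EDTA buffer with adenosine deaminase. Compound tested at a fixed 10 µM. Result expressed as percent displacement of radioligand, n = 3 unless otherwise noted.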

Adenosine receptor A3 [3] = molecular target: T4, Adenosine receptor A3 (Rattus norvegicus, UniProt P28647); test: Displacement of [125I]AB-MECA from rat Adenosine A3 receptor expressed in CHO cells; format: cell-based
T4 sequence (P28647 whole entry): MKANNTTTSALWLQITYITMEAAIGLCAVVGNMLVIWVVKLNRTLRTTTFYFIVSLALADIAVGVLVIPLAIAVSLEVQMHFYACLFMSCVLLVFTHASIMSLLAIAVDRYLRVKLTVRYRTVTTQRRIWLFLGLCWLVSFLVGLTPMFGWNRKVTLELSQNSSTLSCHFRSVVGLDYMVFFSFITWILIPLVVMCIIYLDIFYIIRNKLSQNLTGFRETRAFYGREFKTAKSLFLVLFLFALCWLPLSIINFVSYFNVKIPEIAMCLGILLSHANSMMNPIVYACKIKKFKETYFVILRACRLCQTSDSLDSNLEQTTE
Outline: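 Membranes from CHO cells expressing rat A3AR, prepared in 50 mM Tris-HCl pH 7.4 with 10 mM MgCl2, 1 mM EDTA and 3 units/mL adenosine deaminase. Incubated with [125I]AB-MECA (0.5 nM final) and increasing compound concentrations for 60 min at 25 °C. Nonspecific binding defined with 10 µM NECA. GF/B filtration, gamma counting, Ki derived.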

[4] = molecular target: Adenosine receptor A2b (Homo sapiens) (UniProt P29275); test: Activity at human adenosine A2B receptor in CHO cells assessed as stimulation of cAMP production relative to NECA at 10 uM
[5] = molecular target: Adenosine receptors; A1 & A3 (Homo sapiens) (UniProt P30542+P0DMS8); test: Selectivity for human adenosine A3 over human adenosine A1 receptor; format: protein assay
Adenosine receptor A2a [6] = molecular target: T3, Adenosine receptor A2a; test: Displacement of [3H]CGS-21680 from human Adenosine A2A receptor expressed in CHO cells; format: cell-based
[7] = molecular target: T5, Adenosine receptor A1 (Homo sapiens) (UniProt P30542); test: Inhibition of [3H]CCPA binding to human Adenosine A1 receptor expressed in CHO cells at 10 uM; format: cell-based; outline: as §1
T5 sequence (whole entry): T1 sequence (P30542 whole entry)

T3 sequence (P29274 whole entry): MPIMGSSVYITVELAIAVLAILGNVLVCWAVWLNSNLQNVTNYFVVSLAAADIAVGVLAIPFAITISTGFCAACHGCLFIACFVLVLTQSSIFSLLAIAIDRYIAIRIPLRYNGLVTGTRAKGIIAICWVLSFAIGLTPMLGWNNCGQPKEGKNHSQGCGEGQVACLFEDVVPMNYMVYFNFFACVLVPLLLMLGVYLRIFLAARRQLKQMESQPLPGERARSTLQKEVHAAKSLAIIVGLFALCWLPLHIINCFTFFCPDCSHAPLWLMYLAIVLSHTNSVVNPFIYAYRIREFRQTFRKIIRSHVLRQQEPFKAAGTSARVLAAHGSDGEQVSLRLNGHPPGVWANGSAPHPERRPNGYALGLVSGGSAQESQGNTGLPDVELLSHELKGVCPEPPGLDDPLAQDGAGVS

| Structure (SMILES) | Ki (Adenosine receptor A1) [µM] | Ki (Adenosine receptor A3 [1]) [µM] | inhibition (Adenosine receptor A2a [2]) [%] | Ki (Adenosine receptor A3 [3]) [µM] | Activity [4] | Selectivity ratio [5] | Ki (Adenosine receptor A2a [6]) [µM] | inhibition [7] [%] |
| --- | --- | --- | --- | --- | --- | --- | --- | --- |
| CNc1nc(-n2cc(-c3ccccn3)nn2)nc2c1ncn2[C@@H]1O[C@H](CO)[C@@H](O)[C@H]1O | 1.97 | 0.0103 | 40 | > 10 | inactive |  |  |  |
| CNc1nc(-n2ccnn2)nc2c1ncn2[C@@H]1O[C@H](CO)[C@@H](O)[C@H]1O | 1 | 0.0104 | 13 |  |  |  |  |  |
| CCNC(=O)[C@H]1O[C@@H](n2cnc3c(NC)nc(-n4cc(-c5ccccn5)nn4)nc32)[C@H](O)[C@@H]1O | 1.64 | 0.0018 | 45 |  | < 50% | 910 |  |  |
| CNc1nc(-n2cc(CCO)nn2)nc2c1ncn2[C@@H]1O[C@H](CO)[C@@H](O)[C@H]1O | 1.27 | 0.045 | 14 |  | inactive |  |  |  |
| CCNC(=O)[C@H]1O[C@@H](n2cnc3c(NC)nc(-n4cc(CC5CCCC5)nn4)nc32)[C@H](O)[C@@H]1O | 1.25 | 0.0115 | 36 |  | < 50% |  |  |  |
| CNc1nc(-n2cc(CN(C)C)nn2)nc2c1ncn2[C@@H]1O[C@H](CO)[C@@H](O)[C@H]1O | 3.8 | 0.117 | 6 | > 10 | inactive |  |  |  |
| COc1ccc(Cl)cc1CNc1nc(-n2cc(CC3CCCC3)nn2)nc2c1ncn2[C@@H]1O[C@H](CO)[C@@H](O)[C@H]1O | 0.83 | 0.018 |  |  |  |  | 6 |  |
| CNc1nc(-c2cn(Cc3cccc(Cl)c3)nn2)nc2c1ncn2[C@@H]1O[C@H](CO)[C@@H](O)[C@H]1O | 0.956 | 0.0811 | 39 |  | < 50% |  |  |  |
| CNc1nc(-c2cn(Cc3cccc(OC)c3)nn2)nc2c1ncn2[C@@H]1O[C@H](CO)[C@@H](O)[C@H]1O | 0.957 | 0.0861 | 43 |  | < 50% |  |  |  |
| CNc1nc(-n2cc(CC3CCCCC3)nn2)nc2c1ncn2[C@@H]1O[C@H](CO)[C@@H](O)[C@H]1O | 1.43 | 0.0213 | 16 |  | < 50% | 67 |  |  |
| CCNC(=O)[C@H]1O[C@@H](n2cnc3c(NC)nc(N=[N+]=[N-])nc32)[C@H](O)[C@@H]1O |  |  | 18 |  | 50% |  |  |  |
| CCNC(=O)[C@H]1O[C@@H](n2cnc3c(NC)nc(-n4cc(Cc5ccccc5)nn4)nc32)[C@H](O)[C@@H]1O | 0.51 | 0.0028 | 33 |  | 50% |  |  |  |
| CNc1nc(N=[N+]=[N-])nc2c1ncn2[C@@H]1O[C@H](CO)[C@@H](O)[C@H]1O |  |  | 23 |  | < 50% |  |  |  |
| CNc1nc(-n2cc(CC3CCCC3)nn2)nc2c1ncn2[C@@H]1O[C@H](CO)[C@@H](O)[C@H]1O | 0.335 | 0.0013 | 39 | 0.312 | < 50% | 260 |  |  |
| CNc1nc(-n2cc(-c3ccccc3)nn2)nc2c1ncn2[C@@H]1O[C@H](CO)[C@@H](O)[C@H]1O |  | 0.0149 | 5 |  | inactive |  |  | 36 |
| CCCOc1ccc(-c2cn(-c3nc(NC)c4ncn([C@@H]5O[C@H](CO)[C@@H](O)[C@H]5O)c4n3)nn2)cc1 |  | 0.0252 | 14 | > 10 | < 50% |  |  | 49 |
| CCNC(=O)[C@H]1O[C@@H](n2cnc3c(NC)nc(-n4ccnn4)nc32)[C@H](O)[C@@H]1O | 0.59 | 0.0021 | 18 |  | inactive |  |  |  |
| CCCCc1cn(-c2nc(NC)c3ncn([C@@H]4O[C@H](CO)[C@@H](O)[C@H]4O)c3n2)nn1 |  | 0.0117 | 23 |  | inactive | 72 |  |  |
| CNc1nc(-c2cn(Cc3ccccc3)nn2)nc2c1ncn2[C@@H]1O[C@H](CO)[C@@H](O)[C@H]1O | 0.77 | 0.0539 | 21 |  | < 50% |  |  |  |
| CNc1nc(-n2cc(Cc3ccccc3)nn2)nc2c1ncn2[C@@H]1O[C@H](CO)[C@@H](O)[C@H]1O | 0.589 | 0.0095 | 20 | 1.79 | < 50% |  |  |  |
| CCCCc1cn(-c2nc(NC)c3ncn([C@@H]4O[C@H](C(=O)NCC)[C@@H](O)[C@H]4O)c3n2)nn1 | 0.75 | 0.0056 | 43 |  | inactive |  |  |  |
| CCc1cn(-c2nc(NC)c3ncn([C@@H]4O[C@H](CO)[C@@H](O)[C@H]4O)c3n2)nn1 | 2.92 | 0.0138 | 18 |  | < 50% |  |  |  |
